This passage reports folding enthalpy and Tm results from the array DNA melting data of Ke et al. (doi:10.1101/2024.01.08.574731).

Series [1] in a line: folding enthalpy; higher = less favourable; fluorescence melt of hairpins on a sequencing array, two-state fit. Particulars: sodium 0.088 M. A digest of the protocol:
(§1)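 Cy3 signals were normalised both to pre-quench Cy3 and to control constructs. They came from library hairpins carrying annealed Cy3 and quencher oligos on a sequenced MiSeq flow cell, imaged in 50 mM Na-HEPES pH 8.0, 25 mM NaCl, in 2.5 °C steps up to 60 °C. Bootstrapped two-state fits gave melting temperature and folding enthalpy, and four replicates were combined by inverse variance. Fitted temperatures were then raised by 9.35 °C to match UV melts.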

Series [2] can be described thus: melting temperature; fluorescence melt of hairpins on a sequencing array, two-state fit, raised by 9.35 °C to match UV melts. The settings on record: sodium 0.088 M. A digest of the protocol: as §1

In the case of GTTCCCGAAAGGGGAAC ((((((....))).))), the folding enthalpy in series [1] is -87.2 kJ/mol. In addition, the Tm in series [2] was 57.4 °C.
The like results for GTTCCCGAAAGGGGGAAC ((((((....)))..))) were, in that order, -80.7 kJ/mol and 48.4 °C.
For the sequence GTTCCCGGAAACGGAAAC (((.(((....))).))), the folding enthalpy in series [1] was -102 kJ/mol. The Tm in series [2] amounted to 41.1 °C.
The like results for GTTCCTCGAAAGAGAAAC (((.(((....))).))) were, in that order, -84.9 kJ/mol and 38.1 °C.
The like results for GTTCGCGAAAGCGAGAAC ((((((....)))..))) were, in that order, -41.7 kJ/mol and 42.3 °C.
The matching figures for GTTCGCGAAAGCGTAAAC ((((((....)))..))): -43.3 kJ/mol and 31.9 °C.
As to GTTCGCGCGAAAGCGAAC (((..(((....)))))), the folding enthalpy in series [1] is -118 kJ/mol. Also, the Tm in series [2] stood at 60.5 °C.
On to GTTCGCGGAAACGCAAAC (((.(((....))).))), for which the folding enthalpy in series [1] was -87.1 kJ/mol. The Tm in series [2] came out at 43.7 °C.
GTTCGGACGAAAGTCAAC (((..(((....)))))): the folding enthalpy in series [1] was -40.3 kJ/mol. In addition, the Tm in series [2] was determined as 29.1 °C.
Take GTTCGGCGAAAGCCTAAC (((.(((....))).))): the folding enthalpy in series [1] was -80.5 kJ/mol. In addition, the Tm in series [2] was determined as 43 °C.
As for GTTCGGGGAAACCCGAAC (((((((....))))))), the folding enthalpy in series [1] was -166 kJ/mol. In series [2], the Tm is 69 °C.
With GTTCGTCGAAAGACTAAC (((.(((....))).))), the folding enthalpy in series [1] is -92.8 kJ/mol. In addition, in series [2], the Tm turned out to be 41.3 °C.
The matching figures for GTTCGTGGAAACATGAGC (.((.((....)).)).): -75.9 kJ/mol and 31.6 °C.
In the case of GTTCGTGGAAACGTGAAC ((((..(....)..)))), in series [1], the folding enthalpy is -64.2 kJ/mol. Moreover, in series [2], the Tm came to 34.8 °C.
The matching figures for GTTCTACGAAAGTATAAC (((.(((....))).))): -100 kJ/mol and 34.5 °C.
Regarding GTTCTAGCGAAAGCTAAC (((..(((....)))))), in series [1], the folding enthalpy was -41.8 kJ/mol. Further, the Tm in series [2] was found to be 28.9 °C.
For GTTCTAGGAAACTAGAAC (((((((....))))))), in series [1], the folding enthalpy is -146 kJ/mol. In addition, the Tm in series [2] worked out at 53.1 °C.
The like results for GTTCTCACGAAAGTGAAC (((..(((....)))))) were, in that order, -45.6 kJ/mol and 31.6 °C.
The matching figures for GTTCTCGAAAGAGAAAC ((((((....))).))): -71.1 kJ/mol and 39.7 °C.
Regarding GTTCTGCGAAAGCACAAC (((.(((....))).))), the folding enthalpy in series [1] was -52.7 kJ/mol. Also, the Tm in series [2] was found to be 33.3 °C.
Consider GTTCTTGGAAACGAGAAC (((((.(....).))))), for which the folding enthalpy in series [1] was -120 kJ/mol. In series [2], the Tm was 43.6 °C.
The like results for GTTGACACGAAAGTGAAC (((..(((....)))))) were, in that order, -59.2 kJ/mol and 34.1 °C.
The like results for GTTGACCGAAAGGTGAAC (((.(((....))).))) were, in that order, -113 kJ/mol and 48.4 °C.
Take GTTGACGAAAGTCAGAAC ((((((....)))..))): in series [1], the folding enthalpy was -43.7 kJ/mol. Further, the Tm in series [2] stood at 36.5 °C.
The matching figures for GTTGACGAAAGTCGAAC ((((((....))).))): -77.1 kJ/mol and 45.4 °C.
The matching figures for GTTGACGGAAACGCCAAC ((((.((....)).)))): -167 kJ/mol and 49.6 °C.
The matching figures for GTTGACGGAAACGTCAAC (((((((....))))))): -141 kJ/mol and 66.9 °C.
Turning to GTTGACGGAAACGTCGAC ((.((((....)))).)), in series [1], the folding enthalpy was -182 kJ/mol. Moreover, the Tm in series [2] is 54.8 °C.
The matching figures for GTTGACGGAAACGTTAAC (((.(((....))).))): -113 kJ/mol and 47.1 °C.
The matching figures for GTTGAGCCGAAAGGCAAC (((..(((....)))))): -44.4 kJ/mol and 38.8 °C.
Turning to GTTGAGGGAAACCTCAAC (((((((....))))))), in series [1], the folding enthalpy was -177 kJ/mol. In series [2], the Tm turned out to be 59.8 °C.
For the sequence GTTGATGGAAACATCGAC ((.((((....)))).)), in series [1], the folding enthalpy is -150 kJ/mol. The Tm in series [2] was found to be 48.5 °C.
For the sequence GTTGCACGAAAGTGGAAC (((.(((....))).))), the folding enthalpy in series [1] is -148 kJ/mol. In series [2], the Tm was found to be 56.6 °C.
In the case of GTTGCACGAAAGTGTAAC (((.(((....))).))), the folding enthalpy in series [1] was -124 kJ/mol. In addition, in series [2], the Tm is 55.5 °C.
The matching figures for GTTGCAGAAATGCAAC ((((((....)))))): -148 kJ/mol and 57.5 °C.
As to GTTGCAGGAAACCGCAAC (((((.(....).))))), the folding enthalpy in series [1] is -183 kJ/mol. In addition, the Tm in series [2] worked out at 51.5 °C.
Turning to GTTGCAGGAAACTGCAGC (.(((((....))))).), in series [1], the folding enthalpy was -72.9 kJ/mol. The Tm in series [2] was determined as 51.5 °C.
The matching figures for GTTGCCGAAAGGCAGAAC ((((((....)))..))): -36 kJ/mol and 37.3 °C.
On to GTTGCCGAAAGGCATAAC ((((((....)))..))), for which the folding enthalpy in series [1] is -37.7 kJ/mol. In addition, the Tm in series [2] was determined as 36.8 °C.
The like results for GTTGCCGAAAGGCCCAAC ((((((....)))..))) were, in that order, -28.4 kJ/mol and 29.4 °C.
The matching figures for GTTGCCGAAAGGCTAAC ((((((....))).))): -58.5 kJ/mol and 42.3 °C.
The like results for GTTGCCGAAAGGCTCAAC ((((((....)))..))) were, in that order, -33.3 kJ/mol and 29.8 °C.
With GTTGCCGCGAAAGCGAAC (((..(((....)))))), in series [1], the folding enthalpy is -52.6 kJ/mol. Moreover, the Tm in series [2] was determined as 35.6 °C.
GTTGCCGGAAACGACAAC ((((.((....)).)))): the folding enthalpy in series [1] is -117 kJ/mol. In addition, the Tm in series [2] was determined as 48.5 °C.
Take GTTGCGCGAAAGCGAAAC (((.(((....))).))): the folding enthalpy in series [1] is -116 kJ/mol. In series [2], the Tm came out at 59.5 °C.
The like results for GTTGCGGGAAACCGCAGC (.(((((....))))).) were, in that order, -59.4 kJ/mol and 56.4 °C.
As for GTTGCTGGAAACAGCGAC ((.((((....)))).)), the folding enthalpy in series [1] is -166 kJ/mol. Besides, the Tm in series [2] worked out at 54.3 °C.
The matching figures for GTTGCTGGAAACAGTAGC (.(.(((....))).).): -82.4 kJ/mol and 35.3 °C.
On to GTTGGACCGAAAGGTAAC (((..(((....)))))), for which the folding enthalpy in series [1] is -83.6 kJ/mol. For the same sequence, the Tm in series [2] was 35.8 °C.
GTTGGAGGAAACTTCAAC ((((.((....)).)))): the folding enthalpy in series [1] is -131 kJ/mol. The Tm in series [2] was 41.9 °C.
The like results for GTTGGCCGAAAGGCTAAC (((.(((....))).))) were, in that order, -120 kJ/mol and 58.3 °C.
The matching figures for GTTGGCGAAAGCCCAAAC ((((((....)))..))): -29.7 kJ/mol and 24.8 °C.
The like results for GTTGGCGAAAGCCGTAAC ((((((....)))..))) were, in that order, -39.9 kJ/mol and 33.4 °C.
In the case of GTTGGCGGAAACGCCGAC ((.((((....)))).)), in series [1], the folding enthalpy was -105 kJ/mol. In series [2], the Tm turned out to be 59.4 °C.
The like results for GTTGGCGGAAACGCTGAC ((..(((....)))..)) were, in that order, -70.4 kJ/mol and 45 °C.
Regarding GTTGGCGGAAACGTCGAC ((.(.((....)).).)), the folding enthalpy in series [1] is -80 kJ/mol. Moreover, the Tm in series [2] turned out to be 47.6 °C.
The like results for GTTGGGACGAAAGTCAAC (((..(((....)))))) were, in that order, -81.9 kJ/mol and 41.5 °C.
With GTTGGGGCGAAAGCCAAC (((..(((....)))))), the folding enthalpy in series [1] is -69 kJ/mol. Further, the Tm in series [2] worked out at 46 °C.
The like results for GTTGGTCGAAAGACAAC (((.(((....)))))) were, in that order, -85.3 kJ/mol and 45.7 °C.
The matching figures for GTTGGTCGAAAGACGAAC (((.(((....))).))): -125 kJ/mol and 48.1 °C.
The like results for GTTGGTGCGAAAGCAAAC (((..(((....)))))) were, in that order, -86.6 kJ/mol and 43 °C.
As for GTTGGTGGAAACACTAAC (((.(((....))).))), in series [1], the folding enthalpy was -124 kJ/mol. For the same sequence, in series [2], the Tm was found to be 45 °C.
The like results for GTTGGTGGAAACACTAGC (.(.(((....))).).) were, in that order, -41.6 kJ/mol and 27.8 °C.
The like results for GTTGGTGGAAACATCAAC ((((.((....)).)))) were, in that order, -158 kJ/mol and 46.5 °C.
With GTTGGTGGAAACGCTAAC (((.(.(....).).))), in series [1], the folding enthalpy is -58.5 kJ/mol. Besides, in series [2], the Tm was found to be 30.7 °C.
The like results for GTTGTACGAAAGTAAAAC (((.(((....))).))) were, in that order, -112 kJ/mol and 38.8 °C.
As for GTTGTAGGAAACTACAAC (((((((....))))))), in series [1], the folding enthalpy is -169 kJ/mol. Further, in series [2], the Tm is 56.1 °C.
The like results for GTTGTAGGAAACTATGAC ((..(((....)))..)) were, in that order, -58.9 kJ/mol and 26.6 °C.
Consider GTTGTCCGAAAGGAAAAC (((.(((....))).))), for which the folding enthalpy in series [1] is -113 kJ/mol. In addition, in series [2], the Tm came to 44.9 °C.
The matching figures for GTTGTCCGAAAGGAGAAC (((.(((....))).))): -119 kJ/mol and 51.2 °C.
With GTTGTCGAAAGACCAAAC ((((((....)))..))), in series [1], the folding enthalpy was -44.3 kJ/mol. Moreover, in series [2], the Tm is 26 °C.
The like results for GTTGTCGAAAGACCAAC ((((((....))).))) were, in that order, -85.4 kJ/mol and 38 °C.
The like results for GTTGTCGAAAGACGAAC ((((((....))).))) were, in that order, -75 kJ/mol and 39.8 °C.
